From PubChem
In the library only some 1.3% were active in any assay of this set; here they are far more common.
LYPLA1 counter = LYPLA1 (human) inhibition in PME1 counter-screen; O75608; inhibition, % at 5.9 µM; recombinant LYPLA1, FP-Rh probe fluorescence polarization; 320,000 compounds, 0.16% hits; AID 2174;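 active = inhibition above the mean of all tested compounds plus 3 SD, set per campaign, cut at about 14% in these data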;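 note: inhibitors block serine hydrolase probe labeling of LYPLA1 so polarization falls; 0% = enzyme with DMSO and 100% = wells lacking LYPLA1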
RBBP9 inhibitor = inhibitors of human serine hydrolase RBBP9; inhibition, % at 7.94 µM; O75884; recombinant RBBP9, FP-Rh probe fluorescence polarization; 220,000 compounds, 0.2% hits;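 active = inhibition above the campaign mean of all tested compounds plus 3 SD, cut at about 14% in these data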;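 note: plate controls were DMSO wells with RBBP9 for no effect and wells lacking RBBP9 protein for full effect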
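System: RBBP9 protein / Buffer or medium: Tris/NaCl buffer pH 8.0 with 0.1% Pluronic / Probe or stimulus: Serine-hydrolase probe FP-Rh, 375 nM pre-mixing / Dosing: 7.94 µM single dose, 0.794% DMSO / Times: enzyme-compound preincubation 30 min, then probe labeling 45 min, 25 °C / Technique: fluorescence polarization (mP), excitation 525 nm, emission 598 nm / Replication: singlicate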
Fam108B counter = counter-screen for RBBP9 inhibitors: inhibitors of mouse Fam108B; recombinant Fam108B, FP-Rh probe fluorescence polarization; inhibition, % at 9.51 µM; 300,000 compounds, 0.33% hits; AID 1947;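 active = inhibition above the screen mean inhibition plus 3 SD, computed separately per campaign, cut at about 18% in these data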;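 note: inhibitors lower polarization as less probe binds the enzyme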
PAD4 FP inh = blocks human protein arginine deiminase 4 | Q9UM07 | recombinant PAD4, RCA probe fluorescence polarization | AID 485272 | inhibition, % at 6.36 µM | 330,000 compounds, 0.41% hits;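 active = percent inhibition above a cutoff equal to the mean of all tested compounds plus 3 SD, cut at about 15% in these data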;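 note: 0% = PAD4 with RCA probe and DMSO and 100% = probe without PAD4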
Target sequence (Q9UM07 whole entry, looked up): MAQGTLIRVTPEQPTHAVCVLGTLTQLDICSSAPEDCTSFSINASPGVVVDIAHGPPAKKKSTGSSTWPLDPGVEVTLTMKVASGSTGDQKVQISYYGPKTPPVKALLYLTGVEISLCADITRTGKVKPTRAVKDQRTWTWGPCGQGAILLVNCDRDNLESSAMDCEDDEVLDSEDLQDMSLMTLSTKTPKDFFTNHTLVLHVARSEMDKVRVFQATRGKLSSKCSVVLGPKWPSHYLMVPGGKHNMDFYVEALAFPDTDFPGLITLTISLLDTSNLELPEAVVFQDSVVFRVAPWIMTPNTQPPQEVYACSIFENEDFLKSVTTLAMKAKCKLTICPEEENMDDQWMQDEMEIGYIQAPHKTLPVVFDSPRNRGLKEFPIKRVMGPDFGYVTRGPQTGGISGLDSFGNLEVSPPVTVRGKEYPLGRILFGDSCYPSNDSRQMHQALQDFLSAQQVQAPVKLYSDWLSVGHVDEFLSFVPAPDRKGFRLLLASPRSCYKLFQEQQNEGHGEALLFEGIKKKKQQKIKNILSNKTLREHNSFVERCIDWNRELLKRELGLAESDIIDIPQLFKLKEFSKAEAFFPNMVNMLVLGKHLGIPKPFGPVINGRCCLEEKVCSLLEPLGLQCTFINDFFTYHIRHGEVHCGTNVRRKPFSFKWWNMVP
PME-1 inh = blocks human protein phosphatase methylesterase 1; inhibition, % at 5.9 µM; recombinant PME-1, FP-Rh probe fluorescence polarization; 320,000 compounds, 0.53% hits;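 active = inhibition above the campaign mean of all compounds plus 3 SD, cut at about 26% in these data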;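 note: competitive labeling of PME-1 active site by serine hydrolase directed probe; 0% = PME-1 with DMSO and 100% = wells lacking PME-1 enzyme; inhibitors block probe labeling so polarization falls and inhibition rises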
LYPLA2 counter = LYPLA2 (human) inhibition in PME1 counter-screen | recombinant LYPLA2, FP-Rh probe fluorescence polarization | inhibition, % at 5.9 µM | O95372 | 320,000 compounds, 0.38% hits | AID 2177;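 active = inhibition above the screen-wide mean plus 3 SD, limit set per campaign, cut at about 26% in these data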;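 note: 0% = LYPLA2 with DMSO and 100% = wells lacking LYPLA2 enzyme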
LYPLA2 conf = counter-screen for PME1 inhibitors: confirmation of human LYPLA2 inhibitors; recombinant LYPLA2, FP-Rh probe fluorescence polarization; 1,100 compounds, 72% hits; inhibition, % at 5.9 µM; shares compounds with LYPLA2 counter;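 active = mean inhibition across replicates above the hit cutoff set in the primary screen, cut at about 26% in these data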;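 note: blocked labeling of the enzyme by serine hydrolase FP-Rh probe lowers polarization; 0% = enzyme with DMSO and 100% = wells lacking LYPLA2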
LYPLA2 gel ABPP = LYPLA2 (human) inhibition, late stage results. rhLYPLA2 in mouse brain proteome, gel ABPP FP-Rh. 150 compounds, 30% hits. shares compounds with LYPLA2 counter. inhibition, % at 20 µM;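 active = inhibition of LYPLA2 enzyme probe labeling above about 50%, limit read from the data; inactive = inhibition below that limit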;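 note: loss of FP-Rh probe labeling of the LYPLA2 gel band measured as band density; 0% = DMSO only control band and 100% = blank gel background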
The depositor's hits bear a star; / = no result given.

SMILES | LYPLA1 counter | RBBP9 inhibitor | Fam108B counter | PAD4 FP inh | PME-1 inh | LYPLA2 counter | LYPLA2 conf | others
Cc1ccccc1NS(=O)(=O)c1ccc(F)cc1 | -2.6 | -4.0 | -2.0 | 0.0 | 1.9 | -4.2 | /
O=C(CCCN1CCC(O)(c2cccc(C(F)(F)F)c2)CC1)c1ccc(F)cc1 | 0.1 | / | -2.9 | -2.3 | 0.8 | 71.8* | 68.3*
O=C1NCCn2ccc(=O)cc21 | 1.7 | 5.1 | -2.3 | -2.2 | 1.7 | 8.5 | /
C/C(=N\NC(=O)c1c(C)nc2ccccn12)c1ccco1 | 1.2 | -0.6 | -0.2 | 0.2 | -4.1 | 2.5 | /
COc1ccc(C2C(C(=O)N3CCCCC3)CC(=O)N2c2ccc(OC)cc2)cc1 (stereo not drawn) | -3.0 | -8.7 | 1.4 | -1.5 | 1.2 | -8.1 | /
CCOC(=O)c1ccc(N=Nc2c(C)[nH]n(-c3ccccc3)c2=O)cc1 | -0.4 | / | 0.0 | 6.0 | 1.8 | 3.4 | /
COc1ccc(Nc2nc(Cl)nc(Nc3ccc(OC)cc3)n2)cc1 | 0.7 | -9.1 | 0.3 | -6.4 | 2.6 | -0.4 | /
COc1cc(/C=C2\C(=O)N(c3ccccc3)N=C2C)ccc1Oc1ccc([N+](=O)[O-])cc1[N+](=O)[O-] | 0.3 | -7.0 | 9.5 | 44.1* | 9.8 | 30.7* | 17.8
CCN1CCc2c(sc(NC(=O)c3ccc(C(=O)c4ccccc4)cc3)c2C(N)=O)C1 | -1.9 | / | 1.2 | -5.2 | 0.5 | 26.3* | 24.9
CC(NCc1ccc(OCc2ccc(Cl)cc2)cc1)C(O)c1ccccc1 (stereo not drawn) | 1.5 | -5.1 | 3.0 | 0.1 | -7.7 | 39.0* | 38.1*
CCCCCCCCCCCC(=O)NC1CCS(=O)(=O)C1 (stereo not drawn) | -0.1 | -5.8 | 0.1 | -2.7 | 1.6 | 8.3 | /
CC(=O)c1ccc(N2CCN(C(=O)c3ccc(OCc4c(C)noc4C)cc3)CC2)cc1 | -3.9 | 3.4 | -4.7 | 5.7 | -6.9 | 36.6* | 28.4*
COc1ccc(CCn2c(C)cc(C(=O)COC(=O)c3cnccn3)c2C)cc1 | 1.7 | / | 2.8 | -7.3 | 5.1 | 42.8* | 40.6*
O=C(c1ccco1)[C@@H]1[C@@H]2C(=O)N(c3ccccc3)C(=O)[C@@H]2C2c3ccccc3C=CN21 (stereo partly drawn) | 3.5 | -4.5 | 6.6 | -0.8 | 3.0 | 3.7 | /
Cc1ncc([N+](=O)[O-])n1CC(=O)Nc1ccc(Br)cc1 | 3.1 | / | -1.5 | 3.1 | 5.0 | 45.9* | 38.5*
COc1ccccc1Nc1nnc(C)c(=O)[nH]1 | 3.7 | -4.1 | -3.7 | -3.6 | -5.7 | 5.0 | /
COc1ccc(N2CCN(C(=O)c3ccc(N4C(=O)NC5CC4(C)Oc4ccccc45)cc3)CC2)cc1 (stereo not drawn) | -0.5 | -4.8 | 0.8 | 6.2 | -2.4 | 33.6* | 39.5*
CN1CCC(N(C)C(=O)CCc2nc3ccccc3c(=O)[nH]2)CC1 | 6.8 | 1.7 | 5.6 | 0.6 | 3.0 | 7.0 | /
CN(Cc1cnn(Cc2ccccc2)c1)C(=O)c1cccc(S(=O)(=O)N2CCOCC2)c1 | 3.5 | / | / | -0.2 | 2.0 | -0.2 | /
Cc1[nH]c(=O)c(C#N)c2c1COC(C)(C)C2 | -0.9 | -8.2 | 0.0 | 1.1 | -2.9 | -5.1 | /
Cc1ccccc1NC(=O)c1nn(C)c2c1CS(=O)(=O)c1ccccc1-2 | 1.4 | / | 1.4 | 3.9 | 0.6 | 39.8* | 46.0*
COc1ccc(CCNCc2ccc(OCc3ccccc3)cc2)cc1 | 0.9 | / | -3.9 | -6.6 | -1.0 | 32.1* | 29.9*
Nc1ccc(Oc2ccc([N+](=O)[O-])cc2[N+](=O)[O-])cc1 | 2.3 | 0.0 | 0.9 | 1.0 | 3.5 | 54.3* | 57.5* | LYPLA2 gel ABPP=1.0
COc1cc(C(=O)N2CCN(C(=O)c3cc(-c4ccc(Br)cc4)n[nH]3)CC2)cc(OC)c1OC | -3.2 | / | -4.4 | 5.0 | 6.6 | 27.9* | 32.0*
Cn1c(=O)c2c(ncn2CCC(=O)N/N=C/c2ccccc2)n(C)c1=O | 2.2 | -5.5 | 4.1 | 5.1 | 5.0 | 1.1 | /
SMILES | LYPLA1 counter | RBBP9 inhibitor | Fam108B counter | PAD4 FP inh | PME-1 inh | LYPLA2 counter | LYPLA2 conf | others
Oc1ccc(Br)cc1-c1nc2cnccn2c1NC1CCCCC1 | -4.9 | 4.4 | 10.7 | -0.4 | 6.7 | -9.4 | /
O=C(NCCCN1CCN(Cc2ccccc2)CC1)c1nnc(Cc2c(F)cccc2Cl)o1 | -0.6 | 1.2 | 0.6 | 5.7 | -1.7 | -1.5 | /
S=c1[nH]nc(-c2cc(-c3ccccc3)n[nH]2)n1/N=C/c1ccc(Cl)cc1 | -4.2 | 1.1 | -0.2 | 5.9 | 15.9 | -10.1 | /
Cc1cccc(NC(=O)Cn2c([N+](=O)[O-])cnc2C)c1C | 7.2 | -2.3 | -5.3 | 1.5 | 3.1 | 30.6* | 31.6*
CC(C)C(=O)Nc1cc2c(cc1C(=O)c1ccccc1)OCCO2 | -4.0 | -6.2 | 0.8 | 0.8 | -2.1 | -0.2 | /
Cc1ccc(-n2cc(-c3ccccc3)c3c(N4CCN(C)CC4)ncnc32)cc1 | 5.6 | -0.1 | 4.4 | 0.8 | 3.0 | 30.3* | 19.8
CC(=O)c1ccc(N2CCN(C(=O)c3cc4c(s3)CCCC4)CC2)cc1 | 3.4 | -1.1 | -4.0 | 6.2 | -3.7 | 44.0* | 53.8* | LYPLA2 gel ABPP=28.0
Cc1ccc(Cl)cc1NC(=O)N(C)CCO | 1.5 | -8.8 | 0.4 | -4.0 | -1.5 | -2.0 | /
CN(C(=O)c1ccc(NC(=O)Cc2ccc(NC(=O)C3CCCN(C(=O)C4CCC4)C3)cc2)cc1)C1CC1 (stereo not drawn) | 4.5 | / | / | -6.7 | -2.3 | 65.9* | 61.1* | LYPLA2 gel ABPP=41.0
COc1ccc(NC(=O)c2cc(C)nc3ccccc23)c(OC)c1 | 0.4 | -2.7 | -3.8 | -1.4 | 3.1 | 0.5 | /
Cc1cccc(OCC(=O)NCC(C)(C)N2CCOCC2)c1 | 0.4 | / | / | -3.3 | -1.0 | -1.3 | /
CCc1nc2ccccc2n1CC(=O)OCC(=O)N(CC(C)C)c1c(N)n(Cc2ccccc2)c(=O)[nH]c1=O | 1.5 | / | -1.6 | -1.6 | -1.5 | 6.3 | /
COc1ccc(N2CCN(C(=O)c3ccc(NC(=O)C4=CSCCO4)cc3)CC2)cc1 | -4.1 | / | 0.8 | 6.3 | 4.9 | 34.8* | 38.1*
CCOC(=O)c1ccc(NC(=O)CC2S/C(=N/N=C3/NC(=O)CS3)NC2=O)cc1 (stereo not drawn) | 0.7 | -4.9 | -2.3 | 3.1 | -2.2 | 32.0* | 1.6
CCOC(=O)C1=C(C)N=c2s/c(=C\c3cccc(OCC(=O)O)c3)c(=O)n2C1c1ccccc1OC (stereo not drawn) | 1.6 | / | 2.1 | 6.2 | 1.4 | 1.8 | /
COC(=O)c1cc(S(=O)(=O)NCc2cccs2)c[nH]1 | 1.1 | / | -3.3 | 1.9 | 2.2 | 7.2 | /
Cc1ccc(OCC(=O)NCc2ccccc2)c([N+](=O)[O-])n1 | 3.3 | -6.5 | 0.6 | -1.4 | -1.2 | 54.3* | -4.6
